The record followed here is ChEMBL document CHEMBL1147458, “Lead identification of a potent benzopyranone selective estrogen receptor modulator” (Bioorg Med Chem Lett, 2004).

One assay deals with U2OS. Kind of assay: Ability to inhibit release of interleukin-6 from U2OS cell lines transfected with estrogen receptor alpha. Format: functional, cell-based. The following applies: Homo sapiens. The gist of the method:
(§1)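 Estrogen-receptor-negative osteosarcoma U2OS cells, transfected with ER-α, were screened for inhibition of IL-6 cytokine release.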

In a further assay the test system is MCF7. Kind of assay: Antiproliferative activity against MCF-7 cell line. In kind it is functional, cell-based. The following applies: Homo sapiens.
A short description of assay [1]: Concentration required for inhibition of Interleukin-6 in U20S cells was determined. Format: cell-based. The gist of the method: as §1

For `O=c1oc2cc(O)ccc2c(-c2ccc(OCCCCCCN3CCCCC3)cc2)c1-c1ccccc1`, the values for the IC50 with U2OS and in the assay on MCF7 were 145 nM and 720 nM, respectively.

With `O=c1oc2cc(O)ccc2c(Cc2ccc(OCCN3CCCCC3)cc2)c1-c1ccccc1`, the 50% inhibitory concentration (IC50) – broadly, the midpoint of a concentration-inhibition curve – in the assay with U2OS was 0.38 nM; with MCF7, 7.7 nM.

`O=c1oc2cc(O)ccc2c(-c2cccc(OCCCCCN3CCCCC3)c2)c1-c1ccccc1`: the IC50 in the assay with U2OS stood at 11 nM; in the assay with MCF7 it was 15 nM.

For the compound `O=C(c1ccc(OCCN2CCCCC2)cc1)c1c(-c2ccc(O)cc2)sc2cc(O)ccc12` [RALOXIFENE], the IC50 with U2OS came to 3.1 nM; in the assay on MCF7, 4.9 nM.

Consider `O=c1oc2cc(O)ccc2c(Cc2ccc(OCCCCN3CCCCC3)cc2)c1-c1ccccc1`, for which the IC50 with U2OS came out at 5 nM; in the assay on MCF7, 13 nM.

Consider `O=c1oc2cc(O)ccc2c(-c2cccc(OCCCCN3CCCCC3)c2)c1-c1ccccc1`, for which the IC50 in the assay on U2OS came to 3.2 nM; with MCF7 it was 12 nM.

Regarding `O=c1oc2cc(O)ccc2c(Cc2ccc(OCCCN3CCCCC3)cc2)c1-c1ccccc1`, the IC50 with U2OS came to 4.4 nM; in the assay with MCF7, 18 nM.

Consider `O=c1oc2cc(O)ccc2c(-c2cccc(OCCCN3CCCCC3)c2)c1-c1ccccc1`, for which the IC50 was determined as 1.5 nM in the assay with U2OS and 9.5 nM in the assay on MCF7.

Take `O=c1oc2cc(O)ccc2c(-c2ccc(OCCCN3CCCCC3)cc2)c1-c1ccccc1`: the IC50 in the assay with U2OS was determined as 355 nM; in the assay on MCF7 it was 335 nM.

For the compound `O=c1oc2cc(O)ccc2c(-c2ccc(OCCN3CCCCC3)cc2)c1-c1ccccc1`, the IC50 in the assay with U2OS worked out at 505 nM; in the assay with MCF7 it was 425 nM.

As for `O=c1oc2cc(O)ccc2c(-c2ccc(OCCCCN3CCCCC3)cc2)c1-c1ccccc1`, the IC50 amounted to 69 nM with U2OS and 134 nM in the assay on MCF7.

On to `O=c1oc2cc(O)ccc2c(-c2ccc(OCCCCCN3CCCCC3)cc2)c1-c1ccccc1`, for which the IC50 came out at 114 nM with U2OS and 335 nM in the assay with MCF7.

In turn, `CCCc1c(Cc2c(F)cccc2Cl)c(=O)oc2cc(O)ccc12` returned an IC50 in assay [1] of 300 nM.

For the compound `CC/C(=C(\c1ccc(O)cc1)c1ccc(OCCN(C)C)cc1)c1ccccc1`, the IC50 was 1.9 nM in the assay with U2OS and 24 nM in the assay with MCF7.

For `O=c1oc2cc(O)ccc2c(-c2cccc(OCCN3CCCCC3)c2)c1-c1ccccc1`, the IC50 in the assay on U2OS was found to be 12 nM; with MCF7, 85 nM.
